Measurements reported in ChEMBL document CHEMBL1926592, “Synthesis and in vitro evaluation of fluorinated styryl benzazoles as amyloid-probes” (Bioorg Med Chem, 2011).
The source made the active and inactive calls. No cut-off for these calls is given here.

What was measured:
[1] = organism: Homo sapiens; experiment: Binding affinity to human […] fibril assessed as intrinsic fluorescence intensity
[2] = target: T1, Amyloid-beta precursor protein (Homo sapiens, UniProt P05067); experiment: Binding affinity to human amyloid beta (1 to 42) fibril by fluorescence intensity assay
T1 sequence (P05067 whole entry): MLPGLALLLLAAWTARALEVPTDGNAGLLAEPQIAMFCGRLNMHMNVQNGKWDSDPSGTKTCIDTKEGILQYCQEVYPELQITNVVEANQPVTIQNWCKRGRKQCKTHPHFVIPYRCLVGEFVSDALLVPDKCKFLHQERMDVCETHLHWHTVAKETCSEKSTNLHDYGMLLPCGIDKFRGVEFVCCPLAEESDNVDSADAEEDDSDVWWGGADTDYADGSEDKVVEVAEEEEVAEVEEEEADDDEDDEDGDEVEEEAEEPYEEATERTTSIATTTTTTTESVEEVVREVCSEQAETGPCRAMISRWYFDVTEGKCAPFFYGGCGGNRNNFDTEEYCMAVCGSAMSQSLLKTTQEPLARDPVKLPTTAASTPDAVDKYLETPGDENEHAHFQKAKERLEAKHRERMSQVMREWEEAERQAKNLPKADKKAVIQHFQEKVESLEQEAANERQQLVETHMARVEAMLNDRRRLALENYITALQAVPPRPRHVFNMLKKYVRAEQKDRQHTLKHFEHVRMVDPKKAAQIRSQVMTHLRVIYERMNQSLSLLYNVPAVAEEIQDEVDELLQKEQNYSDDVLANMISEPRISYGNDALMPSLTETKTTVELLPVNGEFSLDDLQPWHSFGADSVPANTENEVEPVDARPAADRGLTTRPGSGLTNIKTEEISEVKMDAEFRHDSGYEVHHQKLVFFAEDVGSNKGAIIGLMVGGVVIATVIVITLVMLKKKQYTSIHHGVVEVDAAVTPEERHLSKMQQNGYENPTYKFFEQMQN
Summary of the method: (§1)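 Fibrils grown from human insulin (3 mg/mL, Tris-HCl 50 mM pH 3), E. coli-expressed human α-syn (3 mg/mL, pH 7.4) or Aβ(1–42) (0.5 mg/ml, 1% NH4OH). Fibril level taken as supernatant protein depletion. Plate-reader intensity read at each ligand's maximal excitation/emission wavelengths, dye blanks subtracted. Kd from single-site saturation fit.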

[3] = organism: Homo sapiens; experiment: Binding affinity to human insulin fibril assessed as intrinsic fluorescence intensity
[4] = target: T1, Amyloid-beta precursor protein; experiment: Binding affinity to human amyloid beta (1 to 42) monomer by fluorescence intensity assay
[5] = target: T1, Amyloid-beta precursor protein; experiment: Binding affinity to human amyloid beta (1 to 42) fibril assessed as intrinsic fluorescence intensity
[6] = Binding affinity to human insulin fibril by fluorescence intensity assay
Summary of the method: as §1, with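 “depletion. Fixed fibrils (3.5–11.35) titrated with ligand (DMSO stock diluted into 50 mM Tris-HCl pH 7.4).” for “depletion.”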

[7] = target: Albumin (Bos taurus, UniProt P02769); experiment: Binding affinity to bovine serum albumin by fluorescence intensity assay; assay type: ADME; conditions: cattle, isolated protein
Albumin, sequence (P02769 whole entry): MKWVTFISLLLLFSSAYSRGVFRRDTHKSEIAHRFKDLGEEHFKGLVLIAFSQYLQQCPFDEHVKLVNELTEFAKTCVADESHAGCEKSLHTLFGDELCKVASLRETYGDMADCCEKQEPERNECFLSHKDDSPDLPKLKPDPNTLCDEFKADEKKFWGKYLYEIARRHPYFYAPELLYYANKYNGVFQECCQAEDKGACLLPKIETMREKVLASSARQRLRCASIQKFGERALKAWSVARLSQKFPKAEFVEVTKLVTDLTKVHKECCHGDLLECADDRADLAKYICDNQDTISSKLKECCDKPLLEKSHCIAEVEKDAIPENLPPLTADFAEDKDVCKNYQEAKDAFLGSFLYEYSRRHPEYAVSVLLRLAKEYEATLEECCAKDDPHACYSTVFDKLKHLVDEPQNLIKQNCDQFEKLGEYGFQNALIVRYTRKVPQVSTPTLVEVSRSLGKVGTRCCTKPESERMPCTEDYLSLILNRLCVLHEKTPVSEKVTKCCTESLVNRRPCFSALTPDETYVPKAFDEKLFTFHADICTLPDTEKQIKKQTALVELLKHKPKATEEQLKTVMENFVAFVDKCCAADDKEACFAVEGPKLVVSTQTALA
Summary of the method: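 BSA titrated with increasing ligand concentrations in 50 mM Tris-HCl pH 7.4, in the same way as the fibril assays. Intrinsic fluorescence intensity was read on a plate reader with dye-blank background subtracted. Kd came from a single-site saturation curve fit.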

[8] = target: Insulin (Homo sapiens) (UniProt P01308); experiment: Binding affinity to human insulin monomer by fluorescence intensity assay
Insulin (Homo sapiens), sequence (P01308 whole entry): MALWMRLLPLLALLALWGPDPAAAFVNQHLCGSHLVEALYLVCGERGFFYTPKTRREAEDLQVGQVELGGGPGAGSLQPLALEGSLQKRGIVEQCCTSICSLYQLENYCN

[9] = organism: Homo sapiens; experiment: Binding affinity to human insulin fibril assessed as increase in intrinsic fluorescence intensity at 2.25 uM relative to equimolar monomeric specie
[10] = target: T1, Amyloid-beta precursor protein; experiment: Binding affinity to human amyloid beta (1 to 42) fibril assessed as increase in intrinsic fluorescence intensity at 2.25 uM relative to equimolar monomeric specie
[11] = target: Alpha-synuclein (Homo sapiens) (UniProt P37840); experiment: Binding affinity to human alpha-synuclein fibril by fluorescence intensity assay
[12] = target: Alpha-synuclein (Homo sapiens) (UniProt P37840); experiment: Binding affinity to human alpha-synuclein monomer expressed in Escherichia coli BL21 by fluorescence intensity assay
[13] = organism: Homo sapiens; experiment: Binding affinity to human […] fibril assessed as increase in intrinsic fluorescence intensity at 2.25 uM relative to equimolar monomeric specie

Structure (SMILES)	Activity [1]	Kd [2] [µM⁻¹]	Activity [3]	Activity [4]	Activity [5]	Kd [6] [µM⁻¹]	Activity [7]	Activity [8]	fold change (FC) [9]	fold change (FC) [10]	Kd [11] [µM⁻¹]	Activity [12]	fold change (FC) [13]
CN(CCF)c1ccc(/C=C\c2nc3ccccc3s2)cc1	Active	23.96	Active	inactive	Active	8.59	Not Active	inactive	2.98	11.3	7.35	inactive	9.48
CN(CCF)c1ccc(/C=C\c2nc3ccccc3[nH]2)cc1	Active		Active	inactive	Active		Not Active	inactive				inactive	
CN(CCF)c1ccc(/C=C\c2nc3ccccc3n2C)cc1	Active	3.52	Active	inactive	Active	3.86	Not Active	inactive	2.84	5.9	1.85	inactive	2.84
CN(CCF)c1ccc(/C=C/c2nc3ccccc3[nH]2)cc1	Active	3.63	Active	inactive	Active	1.54	Not Active	inactive	2.49	2.71	3.31	inactive	4.5
CN(CCF)c1ccc(/C=C/c2nc3ccccc3s2)cc1	Active	10.67	Active	inactive	Active	1.79	Not Active	inactive	3.3	7.41	1.38	inactive	4.48
Cc1ccc2c(c1)sc(-c1ccc(N(C)C)cc1)[n+]2C.[Cl-] [THIOFLAVIN T]						2.54							

Now from value to molecule:

Activity [1]	Kd [2] [µM⁻¹]	Activity [3]	Activity [4]	Activity [5]	Kd [6] [µM⁻¹]	Activity [7]	Activity [8]	fold change (FC) [9]	fold change (FC) [10]	Kd [11] [µM⁻¹]	Activity [12]	fold change (FC) [13]	Structure (SMILES)
Active	5.99	Active	inactive	Active	3.24	Not Active	inactive	1.6	1.28	7.43	inactive	1.63	CN(CCF)c1ccc(/C=C\c2nc3ccccc3o2)cc1
Active	5.19	Active	inactive	Active	1.22	Not Active	inactive	3.63	5.17	1.81	inactive	2.23	CN(CCF)c1ccc(/C=C/c2nc3ccccc3n2C)cc1
Active	4.48	Active	inactive	Active	2.28	Not Active	inactive	1.98	2.69	3.24	inactive	1.98	CN(CCF)c1ccc(/C=C/c2nc3ccccc3o2)cc1
